Laboratory results: ChEMBL document CHEMBL1765038, “Cytotoxic and anti-inflammatory cembranoids from the Vietnamese soft coral Lobophytum laevigatum” (Bioorg Med Chem, 2011)
Active and inactive are the calls of the source. The calls are words filed in the database; no cut-off is given here.

How the values were obtained:
HCT-116 = experiment: Cytotoxicity against human HCT116 cells by MTT assay; format: functional, cell-based
In short: (§1)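 MTT colorimetric assay on human cancer cell lines (leukemia HL-60, lung A549, colon HCT-116, breast MCF-7) obtained from the Korea Cell Line Bank; values reported as IC50.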

HL-60 = experiment: Cytotoxicity against human HL60 cells by MTT assay; format: functional, cell-based; in short: as §1
A549 = experiment: Cytotoxicity against human A549 cells by MTT assay; format: functional, cell-based; in short: as §1
MCF7 = experiment: Cytotoxicity against human MCF7 cells by MTT assay; format: functional, cell-based; in short: as §1
HepG2 [1] = experiment: Inhibition of NF-kappaB-induced COX2 mRNA expression in TNF-alpha-stimulated human HepG2 cells at 1 to 9 uM pretreated for 1 hr by RT-PCR; format: cell-based
In short: (§2)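 Hep-G2 cells pretreated with or without compound for 1 h, then exposed to 10 ng/mL TNFα for 6 h. Total mRNA isolated from cell pellets. COX-2 and iNOS transcripts quantified by RT-PCR, with primer specificity checked by gel electrophoresis and melting-curve analysis.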

[2] = Inhibition of TNF-alpha-induced NF-kappaB transcriptional activity in human HepG2 cells pretreated for 1 hr by luciferase reporter gene assay; format: cell-based
In short: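 Hep-G2 cells seeded at 2 × 10^5 per well, grown 24 h, then transfected (Lipofectamine LTX) with a firefly luciferase reporter under a minimal CMV promoter with tandem NF-κB response elements. Cells pretreated 1 h with vehicle (DMSO) or compound (0.1, 1, 10 µM), then 10 ng/mL TNFα for 1 h. Lysates read for luminescence. Unstimulated cells as negative control, PDTC 10 µM as positive control. Mean ± SD, n = 6; IC50 derived.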

HepG2 [3] = experiment: Inhibition of NF-kappaB-induced iNOS mRNA expression in TNF-alpha-stimulated human HepG2 cells at 1 to 9 uM pretreated for 1 hr by RT-PCR; format: cell-based; in short: as §2
HepG2 [4] = experiment: Cytotoxicity against human HepG2 cells at 0.1 to 10 uM; format: cell-based; conditions: hepg2, 10 µM
In short: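 Hep-G2 viability measured by MTT assay at the concentrations used in the NF-κB reporter and mRNA experiments.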

Row | IC50 [2] [µM] | SMILES | Activity (HCT-116) | Activity (HL-60) | Activity (A549) | Activity (MCF7) | inhibition (HepG2 [1]) | IC50 (HCT-116) [µM] | IC50 (HL-60) [µM] | IC50 (A549) [µM] | inhibition (HepG2 [3]) | Activity (HepG2 [4]) | IC50 (MCF7) [µM]
1 |  | C/C1=C/[C@]2(O)OC[C@@]3(C)O[C@]32CC[C@](C)(O)/C=C/C[C@@](C)(O)[C@@H](O)CC1 | inactive | inactive | inactive | inactive |  |  |  |  |  |  | 
2 |  | CC1=C2CC/C(C)=C/CC[C@@]3(C)O[C@H]3CC[C@](C)(O)/C=C/2OC1=O | inactive | inactive | inactive | inactive |  |  |  |  |  |  | 
3 | 6.9 | COC(=O)[C@@]12CC(=O)[C@@H](C(C)C)CC(=O)[C@@H](C)CCC[C@@H](C)CC(=O)C1CC(C)=C1C2/C=C(\C)CCC2OC(CC[C@]2(C)OC(C)=O)[C@](C)(O)C[C@H]1O (stereo partly drawn) [XIMAOLIDE F] |  |  |  |  | Dose-dependent effect | 16.4 | 9 | 28.4 | Dose-dependent effect | Non-toxic | > 40
4 | 6.7 | COC(=O)[C@@]12CC(=O)[C@@H](C(C)C)CC(=O)[C@@H](C)CCC[C@@H](C)CC(=O)[C@@H]1CC(C)=C1[C@@H]3C[C@@](C)(O)[C@H](CC[C@@H](C)C(=O)CC/C(C)=C/[C@H]12)O3 [METHYL TORTUOATE B] |  |  |  |  | Dose-dependent effect | 19.7 | 25.8 | 24.4 | Dose-dependent effect | Non-toxic | > 40
5 |  | O=C1c2c(O)ccc(O)c2C(=O)c2c(NCCNCCO)ccc(NCCNCCO)c21 [MITOXANTRONE] |  |  |  |  |  | 7.2 | 7.9 |  |  |  | 
6 | 9.7 | C=C1CO[C@H]2/C=C(\C)CC[C@@H]3O[C@]3(C)CC/C=C(\C)CC[C@@]12O [LAEVIGATOL B] | inactive | inactive | inactive | inactive | Dose-dependent effect |  |  |  | Dose-dependent effect | Non-toxic | 
7 | 9.4 | C/C1=C\[C@@H]2O[C@@H](O)[C@@]3(C)O[C@@]23CC/C(C)=C/CC[C@@]2(C)O[C@H]2CC1 [LAEVIGATOL A] | inactive | inactive | inactive | inactive | Dose-dependent effect |  |  |  | Dose-dependent effect | Non-toxic | 
8 |  | COC(=O)/C1=C\C=C(\C(C)C)CCC2=CCC[C@](C)(OC2=O)[C@@H](OC(C)=O)CC1 [EMBLIDE] |  |  |  |  |  | > 40 | 38.8 | > 40 |  |  | > 40
9 |  | CC1=C2CC/C(C)=C/CC[C@]3(C)O[C@H]3CC/C(C)=C/[C@@H]2OC1=O [SARCOPHINE] |  |  |  |  |  | > 40 | 34.7 | > 40 |  |  | > 40
10 |  | COC(=O)[C@]12CC(=O)[C@H](C(C)C)CC(=O)[C@H](C)CCC[C@H](C)CC(=O)[C@H]1CC(C)=C1C[C@H](OC(C)=O)[C@](C)(O)[C@H]3CC[C@@](C)(O)[C@H](CC/C(C)=C/[C@@H]12)O3 [NYALOLIDE] |  |  |  |  |  | 17.5 | 28.1 | 28.7 |  |  | 35.5
11 |  | C/C1=C\[C@]2(O)OC[C@@]3(C)O[C@]32CC[C@](C)(O)/C=C/C[C@@]2(C)O[C@H]2CC1 | inactive | inactive | inactive | inactive |  |  |  |  |  |  | 
